Common to all, as to type: biochemical
The target in test [1] is APC (activated protein C) (Homo sapiens, UniProt P04070). Briefly: Initial substrate screening. Particulars: for increase in activity on exchanging L-Nle(O-Bzl) (SMA4) at P3: initial screening, 1 μM substrate, relative to SMA4. In a few lines: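 Plasma-derived human APC (thrombin–thrombomodulin-activated) was preincubated 15 min at 37 °C in Tris/NaCl/CaCl2 buffer, pH 7.4, then added to ACC substrates at 1 μM final. Final APC was 50–90 nM, chosen per substrate set. ACC release was read at 355/460 nm for 30 min. Rates (RFU s−1) came from the linear portion and were adjusted to equal enzyme activity; at least 2 repeats were averaged.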

Test [2] has as its target T1, thrombin (Homo sapiens, UniProt P00734). Briefly: Inhibition kinetics. Particulars: ratio of kobs/I values.
The target in test [3] is T1, thrombin. Briefly: Substrate kinetics. Particulars: ratio of kcat/KM values. In outline:
(§1)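 Purified plasma-derived human enzymes were preincubated 15 min at 37 °C in Tris/NaCl/CaCl2 buffer, pH 7.4. They were added to eight serially diluted ACC substrate concentrations (4.68 nM–741 μM overall). ACC release was followed at 355/460 nm for 30 min at 37 °C to derive kcat, KM and kcat/KM; at least duplicate runs were averaged.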

In the next test the test system is thrombin in human plasma. The test can be described thus: Thrombin labeling by fluorescent ABP in human plasma. Particulars: EDTA plasma diluted 7.5 times, probe 20 μM, 60 min, 37 °C; SDS–PAGE. In outline: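 Human plasma from EDTA-anticoagulated whole blood, diluted 7.5-fold in Tris/NaCl/5 mM CaCl2 buffer, pH 7.4, incubated 1:1 with thrombin-directed Cy7 probe (1–20 μM) for 60 min at 37 °C. Reduced in SDS/DTT at 95 °C, run on 12% SDS–PAGE and blotted. Sheep anti-fII for 7 h, then Alexa 680 secondary. Cy7 imaged at 784 nm, antibody at 658 nm. At least 3 replicates.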

For another test, the system named is APC in human plasma. Briefly: APC labeling by fluorescent ABP in human plasma. Particulars: EDTA plasma diluted 7.5 times, probe 20 μM, 60 min, 37 °C; SDS–PAGE. In a few lines:
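Human plasma from EDTA-anticoagulated whole blood, diluted 7.5-fold in 20 mM Tris, 150 mM NaCl, 5 mM CaCl2, pH 7.4, mixed 1:1 with APC-directed Cy5 probe (1–20 μM), 60 min, 37 °C. SDS/DTT reduction at 95 °C for 5 min, then 12% SDS–PAGE and nitrocellulose blot. Chicken anti-protein C for 7 h, then Alexa 488 secondary. Cy5 imaged at 658 nm, antibody at 488 nm. At least 3 replicates.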

Test [4] deals with T2, fXa (factor Xa) (Homo sapiens, UniProt P00742). The test can be described thus: Substrate kinetics. In outline: as §1
Test [5] deals with T2, fXa (factor Xa). Briefly: Initial substrate screening. Particulars: 1 μM substrate, relative to SMX15. In a few lines:
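ACC fluorogenic substrates at 1 μM final, from 10 mM stocks diluted 100-fold in DMSO. fXa (7–100 nM, set per substrate for adequate signal) preincubated 15 min at 37 °C in 20 mM Tris, 150 mM NaCl, 5 mM CaCl2, pH 7.4. Hydrolysis read for 30 min at 37 °C (ex 355, em 460 nm). Linear-phase RFU s−1 normalised to equal enzyme activity, averaged over at least two repeats.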

Test [6] deals with T2, fXa (factor Xa). Briefly: Inhibition kinetics. Particulars: ratio of kobs/I values.

Non-standard residues stand in square brackets, D forms with d. *: point of attachment. 1Nal = N[C@@H](Cc1cccc2ccccc12)C(=O)O; ACC = NC(=O)Cc1cc(=O)oc2cc(N*)ccc12; Igl = N[C@H](C(=O)O)C1Cc2ccccc2C1; hArg = N=C(N)NCCCC[C@H](N)C(=O)O; Dab = NCC[C@H](N)C(=O)O; Cbz = O=C(OCc1ccccc1)*

Sequence of APC (activated protein C) (P04070 212-461 limits assumed): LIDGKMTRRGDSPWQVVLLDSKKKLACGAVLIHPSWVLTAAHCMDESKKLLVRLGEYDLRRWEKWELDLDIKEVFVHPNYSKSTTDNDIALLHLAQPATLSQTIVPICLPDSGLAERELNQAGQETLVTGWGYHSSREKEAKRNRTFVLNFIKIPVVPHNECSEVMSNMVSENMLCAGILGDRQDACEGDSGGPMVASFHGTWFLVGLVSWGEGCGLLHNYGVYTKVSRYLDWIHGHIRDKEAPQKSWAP
Sequence of APC (activated protein C) (P04070 43-197 partner limits assumed): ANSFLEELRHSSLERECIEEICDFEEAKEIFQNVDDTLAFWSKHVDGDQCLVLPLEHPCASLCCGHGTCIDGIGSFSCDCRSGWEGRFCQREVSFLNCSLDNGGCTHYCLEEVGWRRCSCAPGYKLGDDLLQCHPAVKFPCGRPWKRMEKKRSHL
T2 sequence (P00742 235-488 limits assumed): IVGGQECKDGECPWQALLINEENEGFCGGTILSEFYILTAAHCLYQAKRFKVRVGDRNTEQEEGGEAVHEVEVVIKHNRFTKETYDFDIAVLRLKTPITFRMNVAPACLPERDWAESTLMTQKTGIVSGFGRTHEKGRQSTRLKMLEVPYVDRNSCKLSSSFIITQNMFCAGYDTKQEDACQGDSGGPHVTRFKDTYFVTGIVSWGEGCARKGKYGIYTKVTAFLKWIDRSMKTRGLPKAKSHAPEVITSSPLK
T2 sequence (P00742 41-179 partner limits assumed): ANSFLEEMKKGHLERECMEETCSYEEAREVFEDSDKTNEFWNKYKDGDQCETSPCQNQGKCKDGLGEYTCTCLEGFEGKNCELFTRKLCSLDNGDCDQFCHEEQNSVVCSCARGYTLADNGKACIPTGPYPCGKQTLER

As to “Ac-Lys-Dab(Z )-Lys(2-Cl-Z)-Arg-AC C [SMA1]”, in test [1], the “increase in activity on exchanging L-Nle(O-Bzl) (SMA4) at P3” value (“increase in activity” for short) came out at 13 fold.

“Ac–hCha–Cys(MeBzl)–Pip–Arg^P(OPh)2 [I-SMII22]”: at thrombin [2], the “kobs/I selectivity: thrombin inhibition more rapid than APC” value is reported as 348 fold and the “kobs/I selectivity: thrombin inhibition more rapid than fXa” value was found to be 2087 fold.

Regarding Ac–hCha–Cys(MeBzl)–Pip–Arg–ACC [SMII22], at thrombin [3], the “kcat/KM selectivity for thrombin over APC” value worked out at 3383 fold and the “kcat/KM selectivity for thrombin over fXa” value is reported as 162 fold.

Regarding “Cy7–6-Ahx–hCha–Cys(MeBzl)–Pip–Arg^P(OPh)2 [P-SMII222]”, the “selectivity of thrombin labeling in human plasma at 20 μM probe” value in the test with thrombin in human plasma is “selectivity was maintained with thrombin labeling”.

As for “Ac-Lys-Glu(Bzl)-Lys(2-Cl-Z)-Arg-AC C [SMA3]”, the “increase in activity” value in test [1] was 5.5 fold.

Regarding “Cy5–6-Ahx–Lys–Dab(Z)–Lys–Arg^P(OPh)2 [P-SMA172]”, the “off-target labeling in human plasma at 20 μM probe” value with APC in human plasma is “only minor additional labeling between 25 and 35 kDa”.

For “Ac-[dP][hArg][1Nal]R-{ACC} (SMILES CC(=O)N1CCC[C@@H]1C(=O)N[C@@H](CCCCNC(=N)N)C(=O)N[C@@H](Cc1cccc2ccccc12)C(=O)N[C@@H](CCCNC(=N)N)C(=O)Nc1ccc2c(CC(N)=O)cc(=O)oc2c1) [SMX15]”, the “times more hydrolyzed by fXa than by thrombin” value on fXa (factor Xa) [4] (ratio of kcat/KM values) amounted to 358 times.

As to Ac-Lys-Agp-Lys(2-Cl-Z)-Arg-AC C [SMA2], in test [1], the “increase in activity” value was found to be 22 fold.

As to Ac-Arg(NO2)-hArg-1-Nal-Arg-AC C [SMX13], the “change of overall activity on replacing D-Pro (SMX15) at P4” value at fXa (factor Xa) [5] is reported as “only a slight decrease in the overall activity”.

For the substance “Ac-M[hArg][1Nal]R-{ACC} (SMILES CSCC[C@H](NC(C)=O)C(=O)N[C@@H](CCCCNC(=N)N)C(=O)N[C@@H](Cc1cccc2ccccc12)C(=O)N[C@@H](CCCNC(=N)N)C(=O)Nc1ccc2c(CC(N)=O)cc(=O)oc2c1) [SMX61]”, at fXa (factor Xa) [4] (fXa, relative to SMX15), the “increase of the kcat/KM value on exchanging D-Pro at P4 (SMX15) for L-Met” value was found to be 55%.

In the case of “Ac-K[Dab](Cbz)[Igl]R-{ACC} (SMILES CC(=O)N[C@@H](CCCCN)C(=O)N[C@@H](CCNC(=O)OCc1ccccc1)C(=O)N[C@H](C(=O)N[C@@H](CCCNC(=N)N)C(=O)Nc1ccc2c(CC(N)=O)cc(=O)oc2c1)C1Cc2ccccc2C1) [SMA5]”, in test [1] (relative to SMA54), the “cleaved more efficiently than the best natural substrate (SMA54)” value is recorded as “approximately 50 fold”.

With “Cy3–6-Ahx–DPro–hArg–1-Nal–Arg^P(OPh)2 [P-SMX152]”, the “inhibition of APC less efficient than fXa” value at fXa (factor Xa) [6] was 75 fold.

Regarding Ac-Gln-hArg-1-Nal-Arg-AC C [SMX14], the “change of overall activity on replacing D-Pro (SMX15) at P4” value at fXa (factor Xa) [5] was “only a slight decrease in the overall activity”.

Values taken from paper PMC9200056 (Chemical Science, 2022).
